Test results from ChEMBL document CHEMBL1123581, “Differential blockade of muscarinic receptor subtypes by polymethylene tetraamines. Novel class of selective antagonists of cardiac M-2 muscarinic receptors” (J Med Chem, 1987).

How the values were obtained:
[1] = target: Muscarinic acetylcholine receptor; test: Compound was evaluated for blocking activity on Muscarinic acetylcholine receptor in guinea pig atria; type: protein assay, Cavia porcellus
[2] = target: Muscarinic acetylcholine receptor; test: Compound was evaluated for blocking activity on Muscarinic acetylcholine receptor in rat ileum; type: tissue-based
Procedure, shortened: (§1)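 Male rat terminal ileum segment (20 mm, ~5 cm from ileocecal junction) or 2-mm longitudinal bladder strip, in Krebs-type solution. After 30 min equilibration, cumulative furtrethonium iodide curves (~3-fold steps) at 30-min intervals; antagonist incubated 30 min. Isometric contraction recorded.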

[3] = Selectivity ratio of pA2 of guinea pig atria to pA2 of rat bladder
Procedure, shortened: (§2)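 Computed as the antilog of the difference between pA2 values for the two tissues (atria/ileum, atria/bladder, ileum/bladder). Each pA2 is a Schild value from muscarinic agonist dose ratios at three antagonist concentrations, each n≥5.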

[4] = Selectivity ratio of pA2 of guinea pig atria to pA2 of rat ileum; type: tissue-based; procedure, shortened: as §2
[5] = Selectivity ratio of pA2 of rat ileum to pA2 of rat bladder; type: tissue-based; procedure, shortened: as §2
[6] = target: Muscarinic acetylcholine receptor; test: Compound was evaluated for blocking activity on Muscarinic acetylcholine receptor in rat bladder; procedure, shortened: as §1

Compound | pA2 [1] | pA2 [2] | Ratio [3] | Ratio [4] | Ratio [5] | pA2 [6]
COc1ccccc1CNCCCCCCNCCCCCCCCCCCCNCCCCCCNCc1ccccc1OC.Cl | 7.35 | 7.62 | 1.66 | 0.54 | 3.09 | 7.13
COc1ccccc1CNCCCCCCNCCCCCCCCCCNCCCCCCNCc1ccccc1OC.Cl.Cl.Cl.Cl | 7.71 | 5.73 | 166 | 95 | 1.74 | 5.49
COc1ccccc1CNCCCCCCNCCCCCCCCCNCCCCCCNCc1ccccc1OC.Cl.Cl.Cl.Cl | 7.96 | 5.81 | – | – | – | 6.08
COc1ccccc1CNCCCCCCNCCCCCCNCCCCCCNCc1ccccc1OC.Cl.Cl.Cl.Cl | 6.87 | 5.29 | 20 | 38 | 0.52 | 5.57
